For eleven molecules, solubility and IC50 results are on record in ChEMBL document CHEMBL1128665, “Design, synthesis, and structure-activity relationship of novel dinucleotide analogs as agents against herpes and human immunodeficiency viruses” (J Med Chem, 1995).

As usually defined, the solubility is the dissolved amount per volume that the medium holds. A word on the IC50: it is the concentration needed to halve the response being measured.

In brackets after ≈: the same amount, converted by molar mass.

System in the first data set: not listed separately
Nature of the data set: Solubility was determined with phosphate buffer (0.10M, 5 mL). It counts as physicochemical. The note with it: read-out: Solubility in water. In a few lines: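 Solid compound (70 mg) was agitated in 0.10 M phosphate buffer (5.0 mL) for 20 h. Undissolved solid was filtered off on sintered glass, and the dissolved concentration was determined by UV absorbance.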
For the molecule `Nc1ncnc2c1ncn2COCCO`, the solubility was 1950 µg/mL (≈ 9320 µM).

On to `Nc1ncnc2c1ncn2[C@@H]1O[C@H](CO)[C@@H](O)[C@H]1O` [ADENOSINE], for which the solubility came out at 400 µg/mL (≈ 1500 µM).

The subject of the next data set is HeLa. The data set is described as follows: Concentration required to cause microscopically visible change or disruption in about 50% of Hela cell sheet. It counts as functional, cell-based. The note with it: Homo sapiens. In a few lines:
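Uninfected HeLa cell sheets were exposed to a range of compound concentrations and checked microscopically for morphological change. The value is the concentration causing visible change or disruption in about 50% of the cell sheet.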
As to `Nc1ncnc2c1ncn2[C@@H]1O[C@H](CO)[C@@H](O)[C@H]1O` [ADENOSINE], the IC50 was found to be 98.8 µg/mL (≈ 370 µM).

The data set is the same for the next values; noted with them: Homo sapiens, read-out: IC50.
`CCOP(=O)(O)CCOCn1cnc2c(N)ncnc21.N`: the IC50 was 176 µg/mL.

On to `Nc1ncnc2c1ncn2COCCP(=O)(O)O.Nc1ncnc2c1ncn2[C@@H]1O[C@H](CO)[C@@H](O)[C@@H]1O`, for which the IC50 came to 168 µg/mL.

For `Nc1ncnc2c1ncn2COCCO`, the IC50 is 266 µg/mL (≈ 1270 µM).

Turning to `Nc1ncnc2c1ncn2COCCO.Nc1ncnc2c1ncn2COCCP(=O)(O)O`, the IC50 came out at 235 µg/mL.

`Nc1nc2c(ncn2COCCO)c(=O)[nH]1` [ACYCLOVIR]: the IC50 came to 250 µg/mL (≈ 1110 µM).

A further data set concerns HeLa. The data set is described as follows: Inhibition of cytopathogenicity of herpes simplex type 1 virus (HSV-1)(KOS) in Hela cell culture. It counts as functional, cell-based. The settings on record: Homo sapiens. On the technique in general: Protection from cytopathic effect is a common read-out in antiviral testing.
Turning to `Nc1ncnc2c1ncn2[C@@H]1O[C@H](CO)[C@@H](O)[C@H]1O` [ADENOSINE], half-maximal inhibition (IC50) was put at 10.8 µg/mL (≈ 40.4 µM).

Staying with this data set, now noted: Homo sapiens, read-out: IC50.
Turning to `CCOP(=O)(O)CCOCn1cnc2c(N)ncnc21.N`, the IC50 was 11.3 µg/mL.

Turning to `Nc1ncnc2c1ncn2COCCP(=O)(O)O.Nc1ncnc2c1ncn2[C@@H]1O[C@H](CO)[C@@H](O)[C@@H]1O`, the IC50 amounted to 0.67 µg/mL.

With `Nc1ncnc2c1ncn2COCCO`, the IC50 worked out at 4.43 µg/mL (≈ 21.2 µM).

Regarding `Nc1ncnc2c1ncn2COCCO.Nc1ncnc2c1ncn2COCCP(=O)(O)O`, the IC50 amounted to 0.15 µg/mL.

`Nc1nc2c(ncn2COCCO)c(=O)[nH]1` [ACYCLOVIR]: the IC50 came out at 0.1 µg/mL (≈ 0.444 µM).

Another data set has as its system HeLa. Nature of the data set: Inhibition of cytopathogenicity of herpes simplex type 2 virus([…] in Hela cell culture. The note with it: Homo sapiens. It counts as functional, cell-based.
`CCOP(=O)(O)CCOCn1cnc2c(N)ncnc21.N` displayed an IC50 of 13.8 µg/mL.

`Nc1ncnc2c1ncn2COCCP(=O)(O)O.Nc1ncnc2c1ncn2[C@@H]1O[C@H](CO)[C@@H](O)[C@@H]1O` returned an IC50 of 1.25 µg/mL.

`Nc1ncnc2c1ncn2COCCO` gave an IC50 of 8.26 µg/mL (≈ 39.5 µM).

In turn, `Nc1ncnc2c1ncn2COCCO.Nc1ncnc2c1ncn2COCCP(=O)(O)O` yielded an IC50 of 0.38 µg/mL.

`Nc1nc2c(ncn2COCCO)c(=O)[nH]1` [ACYCLOVIR] had an IC50 of 0.23 µg/mL (≈ 1.02 µM).

A further data set concerns HeLa. Nature of the data set: Inhibition of cytopathogenicity of herpes simplex type 2 virus([…] in Hela cell culture; Not active up to 128 ug/mL. It counts as functional, cell-based, Homo sapiens.
Conditions: not given; call rule not given here
Turning to `Nc1ncnc2c1ncn2[C@@H]1O[C@H](CO)[C@@H](O)[C@H]1O` [ADENOSINE], the IC50 entry was “Not Active”.

In a further data set the test system is HeLa. The data set is described as follows: Inhibition of cytopathogenicity of Varicella-Zoster virus(VZV)(YS) in Hela cell culture; Not active up to 128 ug/mL. It counts as functional, cell-based, Homo sapiens.
Conditions: not given
Take `Nc1ncnc2c1ncn2[C@@H]1O[C@H](CO)[C@@H](O)[C@H]1O` [ADENOSINE]: the IC50 entry was “Not Active”.

Another data set has as its system MT4. The data set is described as follows: Concentration required to reduce the number of viable uninfected cells by 50%. It counts as functional, cell-based. The settings on record: Homo sapiens. In outline:
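Uninfected MT4 cells were used for the toxicity arm of the anti-HIV-1 cell-protection assay. The value is the concentration reducing the number of viable uninfected cells by 50%. […]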
Molecule `Cc1cn([C@H]2C=C[C@@H](CP(=O)(O)O)O2)c(=O)[nH]c1=O` registered an IC50 of 196 µg/mL (≈ 679 µM).

Regarding `Cc1cn([C@H]2C[C@H](C#N)[C@@H](CP(=O)(O)O)O2)c(=O)[nH]c1=O`, 69.9 µg/mL (≈ 222 µM) corresponded to half-maximal inhibition (IC50).

As to `Cc1cn([C@H]2CC[C@@H](CP(=O)(O)O)O2)c(=O)[nH]c1=O`, the midpoint of inhibition, the IC50, lay at 128 µg/mL (≈ 443 µM).

In turn, `Cc1cn([C@H]2C[C@H](N=[N+]=[N-])[C@@H](CP(=O)(O)O)O2)c(N)nc1=O` had an IC50 of 58.6 µg/mL (≈ 178 µM).

`Cc1cn([C@H]2C[C@H](N=[N+]=[N-])[C@@H](CO)O2)c(=O)[nH]c1=O` [ZIDOVUDINE] returned a concentration for half-maximal inhibition (IC50) of 57.3 µg/mL (≈ 214 µM).

A further data set deals with HeLa. The data set is described as follows: Inhibition of cytopathogenicity of Varicella-Zoster virus(VZV)(YS) in Hela cell culture. It counts as functional, cell-based. The note with it: Homo sapiens.
For the molecule `CCOP(=O)(O)CCOCn1cnc2c(N)ncnc21.N`, the IC50 was determined as 25 µg/mL.

`Nc1ncnc2c1ncn2COCCP(=O)(O)O.Nc1ncnc2c1ncn2[C@@H]1O[C@H](CO)[C@@H](O)[C@@H]1O` gave an IC50 of 2.86 µg/mL.

On to `Nc1ncnc2c1ncn2COCCO`, for which the IC50 was found to be 6.5 µg/mL (≈ 31.1 µM).

The molecule `Nc1ncnc2c1ncn2COCCO.Nc1ncnc2c1ncn2COCCP(=O)(O)O` registered an IC50 of 0.18 µg/mL.

In the next data set the test system is MT4. Nature of the data set: Inhibitory Effect against HIV-1 (IIIB) in MT4 cells. The settings on record: Homo sapiens.
As to `Cc1cn([C@H]2CC[C@@H](CP(=O)(O)O)O2)c(=O)[nH]c1=O`, half-maximal inhibition (IC50) was put at 23.5 µg/mL (≈ 81 µM).

As for `Cc1cn([C@H]2C[C@H](N=[N+]=[N-])[C@@H](CO)O2)c(=O)[nH]c1=O` [ZIDOVUDINE], the IC50 worked out at 0.02 µg/mL (≈ 0.0748 µM).

In another data set the test system is MT4. Nature of the data set: Inhibitory Effect against HIV-1 (IIIB) in MT4 cells; Not active up to 128 ug/mL. The note with it: Homo sapiens.
For `Cc1cn([C@H]2C=C[C@@H](CP(=O)(O)O)O2)c(=O)[nH]c1=O`, the IC50 entry is reported as “Not Active”.

On to `Cc1cn([C@H]2C[C@H](C#N)[C@@H](CP(=O)(O)O)O2)c(=O)[nH]c1=O`, for which the IC50 entry is given as “Not Active”.

`Cc1cn([C@H]2C[C@H](N=[N+]=[N-])[C@@H](CP(=O)(O)O)O2)c(N)nc1=O`: the IC50 entry is given as “Not Active”.
